In publication PMC4462192 (Bioorganic & medicinal chemistry letters, 2015):

Experiments:
[1] = biological target: T1, GGTase II (Homo sapiens, UniProt P53611+Q92696); settings: cited from earlier work
T1 sequence (Q92696 1-567): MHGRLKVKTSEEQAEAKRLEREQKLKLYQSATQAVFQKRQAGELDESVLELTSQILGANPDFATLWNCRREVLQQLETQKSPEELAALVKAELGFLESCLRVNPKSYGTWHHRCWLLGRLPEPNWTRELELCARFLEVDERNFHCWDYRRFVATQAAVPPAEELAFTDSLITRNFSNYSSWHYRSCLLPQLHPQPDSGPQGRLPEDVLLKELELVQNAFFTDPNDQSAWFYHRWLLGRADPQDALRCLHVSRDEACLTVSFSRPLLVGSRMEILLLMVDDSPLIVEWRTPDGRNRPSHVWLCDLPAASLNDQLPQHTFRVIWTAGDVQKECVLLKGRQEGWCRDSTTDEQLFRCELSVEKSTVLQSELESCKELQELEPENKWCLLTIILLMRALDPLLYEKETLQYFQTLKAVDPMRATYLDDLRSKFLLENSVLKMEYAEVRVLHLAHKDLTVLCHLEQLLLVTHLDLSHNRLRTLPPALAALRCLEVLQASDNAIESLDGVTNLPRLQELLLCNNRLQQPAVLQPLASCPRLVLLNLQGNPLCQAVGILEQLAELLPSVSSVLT
T1 sequence (P53611 1-331): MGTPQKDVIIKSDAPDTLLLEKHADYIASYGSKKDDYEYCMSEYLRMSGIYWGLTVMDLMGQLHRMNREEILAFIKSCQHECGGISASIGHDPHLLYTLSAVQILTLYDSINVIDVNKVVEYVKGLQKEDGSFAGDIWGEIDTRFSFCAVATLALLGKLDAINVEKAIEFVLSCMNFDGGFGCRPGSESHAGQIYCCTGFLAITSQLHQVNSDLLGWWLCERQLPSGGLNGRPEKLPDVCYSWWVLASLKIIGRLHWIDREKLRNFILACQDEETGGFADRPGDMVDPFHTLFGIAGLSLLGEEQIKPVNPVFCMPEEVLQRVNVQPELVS

[2] = test system: geranylgeranyl diphosphate synthase (GGDPS); settings: cited from earlier work
[3] = test system: RPMI-8226 cells; assay: intracellular lambda light chain ELISA; type: cell-based, human; settings: 48 hours, 5 mM, vs untreated control
Method in brief: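 RPMI-8226 cells were incubated for 48 hours with test compound at 5 mM, alongside untreated and lovastatin (20 μM) controls. Intracellular lambda light chain was quantified by ELISA and expressed as percent of untreated control, mean + SD, n=3. Significance versus untreated cells was assessed by unpaired two-tailed t-test at p<0.05.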

[4] = test system: farnesyl diphosphate synthase (FDPS); settings: cited from earlier work
[5] = test system: Rab6 geranylgeranylation in RPMI-8226 cells; assay: immunoblot for membrane-bound Rab6; type: cell-based, human; settings: 48 hours, 5 mM, detergent (membrane) fraction
Method in brief: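 RPMI-8226 human myeloma cells were exposed to test compound at 5 mM or left untreated for 48 hours, with lovastatin at 20 μM as a global prenylation-disruption control. Cells were lysed by Triton X-114 partitioning to give the detergent (membrane) fraction, which was immunoblotted for Rab6 with calnexin as the loading control. Blots are representative of two independent studies.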

SMILES | intracellular lambda light chain accumulation [3] | activity against FDPS [4] | membrane-bound Rab6 level [5] | other results
O=C(O)C(O)(Cc1cnc2ccccn12)P(=O)(O)O (single isomer, unassigned; enantiomer 4) [(+)-enantiomer 4] |  |  |  | activity of (+)-enantiomer relative to (−)-enantiomer [1]: ~ 60 fold; inhibition of other enzyme involved in isoprenoid biosynthesis, probably GGDPS [2]: weak inhibition
O=C(O)C(O)(Cc1cccnc1)P(=O)(O)O (stereo not drawn) [compound 1, 2-(3-pyridinyl)-1-hydroxyethylidene-1,1-phosphonocarboxylic acid] | induce an accumulation of intracellular light chain | show little activity against FDPS | induces a decrease in the amount of membrane-bound Rab6 | difference in activity between the enantiomers [1]: ~ 4 fold
O=C(O)C(Cc1cccnc1)P(=O)(O)O (stereo not drawn) [compound 2, 2-(3-pyridinyl)-1-ethylidene-1,1-phosphonocarboxylic acid] | do not significantly alter light chain trafficking | show little activity against FDPS | diminished the level of membrane-bound Rab6 to a lesser extent | GGTase II potency relative to PEHPC [1]: potency similar to PEHPC
O=C(O)C(O)(Cc1ccc[n+]([O-])c1)P(=O)(O)O (stereo not drawn) [compound 6] | induce an accumulation of intracellular light chain |  | diminished the level of membrane-bound Rab6 to a lesser extent | 
O=C(O)C(Cc1ccc[n+]([O-])c1)P(=O)(O)O (stereo not drawn) [compound 7] | do not significantly alter light chain trafficking |  | did not decrease membrane-bound Rab6 levels | 
